Source: ChEMBL document CHEMBL4689842, “EUbOPEN Chemogenomics Library wave 1” (2021)

Tested on: Fibroblast
Assay: Multiplex assay against human fibroblast
Format: toxicity, cell-based
Method in brief: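 Values for tubulin, mitochondrial-mass and membrane-permeability phenotypes are per cents of cells with healthy nuclei. These cells were identified by CellPathfinder machine-learning gating of live cells that had been stained at seeding with Hoechst33342, BioTracker Green Microtubule Cytoskeleton Dye, MitoTracker Red and Annexin V Alexa Fluor 680 and imaged on a CQ1 microscope at 37°C and 5% CO2 after compound addition. The gating first set Hoechst high-intensity objects apart from normal cells, then split normal cells into healthy, pyknosed or fragmented nuclei, and pyknosed cells into mitotic or apoptotic.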

[1] = 12 h, 1 µM, compound concentration 1 uM, replicate 1
[2] = 12 h, 1 µM, compound concentration 1 uM, replicate 2
[3] = 12 h, 10 µM, compound concentration 10 uM, replicate 1
[4] = 12 h, 10 µM, compound concentration 10 uM, replicate 2
[5] = 24 h, 1 µM, compound concentration 1 uM, replicate 1
[6] = 24 h, 1 µM, compound concentration 1 uM, replicate 2
[7] = 24 h, 10 µM, compound concentration 10 uM, replicate 1
[8] = 24 h, 10 µM, compound concentration 10 uM, replicate 2
[9] = 48 h, 1 µM, compound concentration 1 uM, replicate 1
[10] = 48 h, 1 µM, compound concentration 1 uM, replicate 2
[11] = 48 h, 10 µM, compound concentration 10 uM, replicate 1
[12] = 48 h, 10 µM, compound concentration 10 uM, replicate 2

## COc1ccc(-c2ccc3ncc4c(c3c2)n(-c2ccc(N3CCNCC3)c(C(F)(F)F)c2)c(=O)n4C)cn1.O=C(O)/C=C\C(=O)O [BGT-226]
[1]
  Population Apoptotic (%): 67%
  Population Fragmented Nuclei (%): 34%
  Population Healthy Nuclei (%): 14%
  Population Hoechst High Intensity Objects (%): 14%
  Population Membrane Permeable-Phenotype (%): 26%
  Population Mitochondria Different-Phenotype (%): 33%
  Population Mitotic Cells (%): 32%
  Population Normal (%): 85%
  Population Pyknosed Nuclei (%): 50%
  Population Tubulin-Different-Phenotype (%): 93%
  Total Cell Count: 122
[2]
  Population Apoptotic (%): 81%
  Population Fragmented Nuclei (%): 24%
  Population Healthy Nuclei (%): 45%
  Population Hoechst High Intensity Objects (%): 17%
  Population Membrane Permeable-Phenotype (%): 70%
  Population Mitochondria Different-Phenotype (%): 94%
  Population Mitotic Cells (%): 18%
  Population Normal (%): 82%
  Population Pyknosed Nuclei (%): 29%
  Population Tubulin-Different-Phenotype (%): 94%
  Total Cell Count: 45
[3]
  Population Apoptotic (%): 62%
  Population Fragmented Nuclei (%): 27%
  Population Healthy Nuclei (%): 2%
  Population Hoechst High Intensity Objects (%): 14%
  Population Membrane Permeable-Phenotype (%): 50%
  Population Mitochondria Different-Phenotype (%): 0%
  Population Mitotic Cells (%): 37%
  Population Normal (%): 85%
  Population Pyknosed Nuclei (%): 69%
  Population Tubulin-Different-Phenotype (%): 0%
  Total Cell Count: 89
[4]
  Population Apoptotic (%): 100%
  Population Fragmented Nuclei (%): 70%
  Population Healthy Nuclei (%): 9%
  Population Hoechst High Intensity Objects (%): 62%
  Population Membrane Permeable-Phenotype (%): 24%
  Population Mitochondria Different-Phenotype (%): 32%
  Population Mitotic Cells (%): 0%
  Population Normal (%): 37%
  Population Pyknosed Nuclei (%): 19%
  Population Tubulin-Different-Phenotype (%): 24%
  Total Cell Count: 675
[5]
  Population Apoptotic (%): 69%
  Population Fragmented Nuclei (%): 45%
  Population Healthy Nuclei (%): 12%
  Population Hoechst High Intensity Objects (%): 18%
  Population Membrane Permeable-Phenotype (%): 58%
  Population Mitochondria Different-Phenotype (%): 16%
  Population Mitotic Cells (%): 30%
  Population Normal (%): 81%
  Population Pyknosed Nuclei (%): 41%
  Population Tubulin-Different-Phenotype (%): 50%
  Total Cell Count: 115
[6]
  Population Apoptotic (%): 83%
  Population Fragmented Nuclei (%): 20%
  Population Healthy Nuclei (%): 40%
  Population Hoechst High Intensity Objects (%): 30%
  Population Membrane Permeable-Phenotype (%): 66%
  Population Mitochondria Different-Phenotype (%): 91%
  Population Mitotic Cells (%): 16%
  Population Normal (%): 69%
  Population Pyknosed Nuclei (%): 40%
  Population Tubulin-Different-Phenotype (%): 91%
  Total Cell Count: 43
[7]
  Population Apoptotic (%): 58%
  Population Fragmented Nuclei (%): 23%
  Population Healthy Nuclei (%): 32%
  Population Hoechst High Intensity Objects (%): 26%
  Population Membrane Permeable-Phenotype (%): 38%
  Population Mitochondria Different-Phenotype (%): 0%
  Population Mitotic Cells (%): 41%
  Population Normal (%): 73%
  Population Pyknosed Nuclei (%): 44%
  Population Tubulin-Different-Phenotype (%): 52%
  Total Cell Count: 89
[8]
  Population Apoptotic (%): 100%
  Population Fragmented Nuclei (%): 79%
  Population Healthy Nuclei (%): 10%
  Population Hoechst High Intensity Objects (%): 64%
  Population Membrane Permeable-Phenotype (%): 69%
  Population Mitochondria Different-Phenotype (%): 60%
  Population Mitotic Cells (%): 0%
  Population Normal (%): 35%
  Population Pyknosed Nuclei (%): 9%
  Population Tubulin-Different-Phenotype (%): 60%
  Total Cell Count: 614
[9]
  Population Apoptotic (%): 84%
  Population Fragmented Nuclei (%): 55%
  Population Healthy Nuclei (%): 25%
  Population Hoechst High Intensity Objects (%): 38%
  Population Membrane Permeable-Phenotype (%): 58%
  Population Mitochondria Different-Phenotype (%): 11%
  Population Mitotic Cells (%): 15%
  Population Normal (%): 61%
  Population Pyknosed Nuclei (%): 19%
  Population Tubulin-Different-Phenotype (%): 47%
  Total Cell Count: 111
[10]
  Population Apoptotic (%): 62%
  Population Fragmented Nuclei (%): 28%
  Population Healthy Nuclei (%): 59%
  Population Hoechst High Intensity Objects (%): 27%
  Population Membrane Permeable-Phenotype (%): 19%
  Population Mitochondria Different-Phenotype (%): 19%
  Population Mitotic Cells (%): 37%
  Population Normal (%): 72%
  Population Pyknosed Nuclei (%): 11%
  Population Tubulin-Different-Phenotype (%): 85%
  Total Cell Count: 188
[11]
  Population Apoptotic (%): 66%
  Population Fragmented Nuclei (%): 57%
  Population Healthy Nuclei (%): 37%
  Population Hoechst High Intensity Objects (%): 42%
  Population Membrane Permeable-Phenotype (%): 50%
  Population Mitochondria Different-Phenotype (%): 4%
  Population Mitotic Cells (%): 33%
  Population Normal (%): 57%
  Population Pyknosed Nuclei (%): 4%
  Population Tubulin-Different-Phenotype (%): 58%
  Total Cell Count: 111
[12]
  Population Apoptotic (%): 25%
  Population Fragmented Nuclei (%): 75%
  Population Healthy Nuclei (%): 17%
  Population Hoechst High Intensity Objects (%): 44%
  Population Membrane Permeable-Phenotype (%): 44%
  Population Mitochondria Different-Phenotype (%): 33%
  Population Mitotic Cells (%): 75%
  Population Normal (%): 55%
  Population Pyknosed Nuclei (%): 7%
  Population Tubulin-Different-Phenotype (%): 55%
  Total Cell Count: 94

## C=CC(=O)Nc1ccc2[nH]c(=O)n(C3CCN(Cc4ccc(-c5nc6cc[nH]c(=O)c6cc5-c5ccccc5)cc4)CC3)c2c1 [Borussertib]
[1]
  Population Apoptotic (%): 64%
  Population Fragmented Nuclei (%): 31%
  Population Healthy Nuclei (%): 51%
  Population Hoechst High Intensity Objects (%): 13%
  Population Membrane Permeable-Phenotype (%): 10%
  Population Mitochondria Different-Phenotype (%): 5%
  Population Mitotic Cells (%): 36%
  Population Normal (%): 86%
  Population Pyknosed Nuclei (%): 17%
  Population Tubulin-Different-Phenotype (%): 4%
  Total Cell Count: 169
[2]
  Population Apoptotic (%): 33%
  Population Fragmented Nuclei (%): 63%
  Population Healthy Nuclei (%): 31%
  Population Hoechst High Intensity Objects (%): 30%
  Population Membrane Permeable-Phenotype (%): 11%
  Population Mitochondria Different-Phenotype (%): 0%
  Population Mitotic Cells (%): 66%
  Population Normal (%): 69%
  Population Pyknosed Nuclei (%): 5%
  Population Tubulin-Different-Phenotype (%): 16%
  Total Cell Count: 83
[3]
  Population Apoptotic (%): 60%
  Population Fragmented Nuclei (%): 27%
  Population Healthy Nuclei (%): 56%
  Population Hoechst High Intensity Objects (%): 15%
  Population Membrane Permeable-Phenotype (%): 6%
  Population Mitochondria Different-Phenotype (%): 4%
  Population Mitotic Cells (%): 39%
  Population Normal (%): 84%
  Population Pyknosed Nuclei (%): 16%
  Population Tubulin-Different-Phenotype (%): 27%
  Total Cell Count: 304
[4]
  Population Apoptotic (%): 44%
  Population Fragmented Nuclei (%): 64%
  Population Healthy Nuclei (%): 22%
  Population Hoechst High Intensity Objects (%): 29%
  Population Membrane Permeable-Phenotype (%): 25%
  Population Mitochondria Different-Phenotype (%): 18%
  Population Mitotic Cells (%): 55%
  Population Normal (%): 71%
  Population Pyknosed Nuclei (%): 12%
  Population Tubulin-Different-Phenotype (%): 68%
  Total Cell Count: 100
[5]
  Population Apoptotic (%): 66%
  Population Fragmented Nuclei (%): 29%
  Population Healthy Nuclei (%): 56%
  Population Hoechst High Intensity Objects (%): 13%
  Population Membrane Permeable-Phenotype (%): 4%
  Population Mitochondria Different-Phenotype (%): 2%
  Population Mitotic Cells (%): 33%
  Population Normal (%): 86%
  Population Pyknosed Nuclei (%): 14%
  Population Tubulin-Different-Phenotype (%): 6%
  Total Cell Count: 170
[6]
  Population Apoptotic (%): 100%
  Population Fragmented Nuclei (%): 56%
  Population Healthy Nuclei (%): 41%
  Population Hoechst High Intensity Objects (%): 32%
  Population Membrane Permeable-Phenotype (%): 5%
  Population Mitochondria Different-Phenotype (%): 10%
  Population Mitotic Cells (%): 0%
  Population Normal (%): 67%
  Population Pyknosed Nuclei (%): 2%
  Population Tubulin-Different-Phenotype (%): 10%
  Total Cell Count: 68
[7]
  Population Apoptotic (%): 55%
  Population Fragmented Nuclei (%): 30%
  Population Healthy Nuclei (%): 56%
  Population Hoechst High Intensity Objects (%): 23%
  Population Membrane Permeable-Phenotype (%): 2%
  Population Mitochondria Different-Phenotype (%): 2%
  Population Mitotic Cells (%): 44%
  Population Normal (%): 76%
  Population Pyknosed Nuclei (%): 13%
  Population Tubulin-Different-Phenotype (%): 22%
  Total Cell Count: 347
[8]
  Population Apoptotic (%): 33%
  Population Fragmented Nuclei (%): 55%
  Population Healthy Nuclei (%): 39%
  Population Hoechst High Intensity Objects (%): 40%
  Population Membrane Permeable-Phenotype (%): 4%
  Population Mitochondria Different-Phenotype (%): 8%
  Population Mitotic Cells (%): 66%
  Population Normal (%): 59%
  Population Pyknosed Nuclei (%): 5%
  Population Tubulin-Different-Phenotype (%): 43%
  Total Cell Count: 97
